Laboratory results taken from article PMC8324497 (Cell Reports Medicine, 2021).

Legend:
Format in all cases: cell-based
Calu-6 = test: Cell proliferation assay; details: Homo sapiens, Calu-6, 72 h
U-87 MG = test: Cell proliferation assay; details: Homo sapiens, 72 h
Method in brief: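 Adherent solid-tumour cells were seeded at 5,000 cells/well and allowed to attach for 16–24 h at 37°C, 5% CO2. They were exposed to the test compound at 0.0005–10 μM (3-fold serial dilutions) for 72 h. Alamar Blue was added (1X final) for 1–3 h and fluorescence read at 540 nm excitation, 590 nm emission. IC50 came from a sigmoidal variable-slope fit.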

Daudi = test: Cell viability MTS assay; details: Homo sapiens, read-out: IC50 mean values
Method in brief: (§1)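 Lymphoma suspension lines were grown in RPMI 1640 with 10–20% heat-inactivated FBS, 1% L-glutamine and penicillin-streptomycin at 37°C, 5% CO2. Cells were plated at 25,000/100 μL (96-well) or 250,000/mL (24-well) with DMSO 0.1% vehicle or rising compound concentrations for 24–72 h. MTS reagent was added at 1:5 and absorbance read at 490 nm. IC50 was taken from three independent experiments (mean ± SD).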

L-428 = test: Cell viability MTS assay; details: Homo sapiens, L-428, read-out: IC50 mean values
Method in brief: as §1

REC-1 = test: Cell viability MTS assay; details: Homo sapiens, Rec1, read-out: IC50 mean values
Method in brief: as §1

SU-DHL-10 = test: Cell viability MTS assay; details: Homo sapiens, SU-DHL10, read-out: IC50 mean values
Method in brief: as §1

JeKo-1 = test: Cell viability MTS assay; details: Homo sapiens, JeKo-1, read-out: IC50 mean values
Method in brief: as §1

IC50 (Calu-6): 7 nM | IC50 (U-87 MG): > 10 µM | IC50 (Daudi): > 10 µM | IC50 (SU-DHL-10): 1700 nM
SMILES: Cc1cnc(NC2CCOCC2)nc1-n1cnc(C(=O)NC(CN)c2cc(F)cc(Cl)c2)c1 (stereo not shown) [ASN007, N-(2-amino-1-(3-chloro-5-fluorophenyl)ethyl)-1-(5-methyl-2-((tetrahydro-2H-pyran-4-yl)amino)pyrimidin-4-yl)-1H-imidazole-4-carboxamide]
IC50 (L-428): > 10 µM | IC50 (REC-1): 7.6 µM | IC50 (JeKo-1): 1400 nM
